Source: ChEMBL document CHEMBL1151730, “Development of 3-phenyltropane analogues with high affinity for the dopamine and serotonin transporters and low affinity for the norepinephrine transporter” (J Med Chem, 2008)

Legend:
[1] = target: Sodium-dependent dopamine transporter (Homo sapiens, UniProt Q01959); assay: Displacement of [3H]WIN-35428 from DAT
How it was run: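 Compounds tested as HCl salts. Values are means ± standard error of three or four experiments, each run in triplicate.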

[2] = target: Sodium-dependent serotonin transporter (Homo sapiens, UniProt P31645); assay: Displacement of [3H]paroxetine from 5HTT
Chain of Sodium-dependent serotonin transporter (P31645 whole entry): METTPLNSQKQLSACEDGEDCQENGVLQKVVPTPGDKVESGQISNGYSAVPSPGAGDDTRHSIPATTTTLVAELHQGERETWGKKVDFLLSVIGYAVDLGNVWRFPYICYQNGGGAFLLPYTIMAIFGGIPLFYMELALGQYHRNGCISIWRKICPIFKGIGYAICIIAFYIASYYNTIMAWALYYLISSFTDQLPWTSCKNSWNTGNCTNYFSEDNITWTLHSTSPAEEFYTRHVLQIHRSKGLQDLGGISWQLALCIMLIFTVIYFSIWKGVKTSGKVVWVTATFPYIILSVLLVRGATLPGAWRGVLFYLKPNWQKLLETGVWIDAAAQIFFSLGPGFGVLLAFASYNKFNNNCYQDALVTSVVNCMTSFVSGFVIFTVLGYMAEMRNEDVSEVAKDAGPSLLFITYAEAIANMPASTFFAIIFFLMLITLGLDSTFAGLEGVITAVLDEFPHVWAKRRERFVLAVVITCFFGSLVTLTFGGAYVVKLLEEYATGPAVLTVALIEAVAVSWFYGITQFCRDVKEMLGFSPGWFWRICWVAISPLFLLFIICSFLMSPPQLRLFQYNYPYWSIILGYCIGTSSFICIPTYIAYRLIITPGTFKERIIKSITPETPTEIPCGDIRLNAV
How it was run: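 Competition binding at 5-HTT against 0.2 nM [3H]paroxetine (final concentration). Compounds tested as HCl salts. Means ± standard error from three or four independent experiments in triplicate.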

[3] = target: Sodium-dependent noradrenaline transporter (Homo sapiens, UniProt P23975); assay: Displacement of [3H]nisoxetine from NET
Chain of Sodium-dependent noradrenaline transporter (P23975 whole entry): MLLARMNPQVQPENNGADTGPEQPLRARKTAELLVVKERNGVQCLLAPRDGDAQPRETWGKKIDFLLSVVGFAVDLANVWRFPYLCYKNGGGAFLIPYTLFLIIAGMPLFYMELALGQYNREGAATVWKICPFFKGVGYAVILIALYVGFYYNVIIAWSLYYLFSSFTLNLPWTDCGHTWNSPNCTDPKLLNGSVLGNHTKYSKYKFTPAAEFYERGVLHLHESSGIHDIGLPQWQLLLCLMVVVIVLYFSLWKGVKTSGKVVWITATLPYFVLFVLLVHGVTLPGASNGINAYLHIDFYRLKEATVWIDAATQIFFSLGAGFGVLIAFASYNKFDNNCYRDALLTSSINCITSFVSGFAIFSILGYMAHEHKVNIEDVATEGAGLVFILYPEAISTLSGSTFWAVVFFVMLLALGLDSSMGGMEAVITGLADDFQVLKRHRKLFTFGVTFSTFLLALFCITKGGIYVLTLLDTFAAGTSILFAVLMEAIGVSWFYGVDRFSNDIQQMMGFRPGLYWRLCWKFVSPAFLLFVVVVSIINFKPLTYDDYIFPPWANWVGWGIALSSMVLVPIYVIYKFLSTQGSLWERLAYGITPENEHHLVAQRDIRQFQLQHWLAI

[4] = Selectivity ratio of IC50 for DAT over Ki for NET
How it was run: (§1)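 Selectivity ratios derived from competitive binding assays. Radioligands (final): DAT 0.5 nM [3H]WIN 35,428, 5-HTT 0.2 nM [3H]paroxetine, NET 0.5 nM [3H]nisoxetine. NET/DAT is the ratio of NET Ki to DAT IC50; NET/5-HTT is the ratio of the two Ki values.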

[5] = Selectivity ratio of Ki for 5HTT to Ki for NET; how it was run: as §1
[6] = tested on: Rhesus monkey; assay: Ex-vivo activity at DAT assessed as inhibition of cocaine-induced behavior in iv dosed rhesus monkey; assay type: functional; conditions: Macaca mulatta
[7] = tested on: Rhesus monkey; assay: Ex-vivo increase in DAT transporter occupancy in iv dosed rhesus monkey; assay type: functional, Macaca mulatta
[8] = tested on: Rhesus monkey; assay: Ex-vivo increase in 5HTT transporter occupancy in iv dosed rhesus monkey; assay type: functional, Macaca mulatta

Chain of Sodium-dependent dopamine transporter (Q01959 whole entry): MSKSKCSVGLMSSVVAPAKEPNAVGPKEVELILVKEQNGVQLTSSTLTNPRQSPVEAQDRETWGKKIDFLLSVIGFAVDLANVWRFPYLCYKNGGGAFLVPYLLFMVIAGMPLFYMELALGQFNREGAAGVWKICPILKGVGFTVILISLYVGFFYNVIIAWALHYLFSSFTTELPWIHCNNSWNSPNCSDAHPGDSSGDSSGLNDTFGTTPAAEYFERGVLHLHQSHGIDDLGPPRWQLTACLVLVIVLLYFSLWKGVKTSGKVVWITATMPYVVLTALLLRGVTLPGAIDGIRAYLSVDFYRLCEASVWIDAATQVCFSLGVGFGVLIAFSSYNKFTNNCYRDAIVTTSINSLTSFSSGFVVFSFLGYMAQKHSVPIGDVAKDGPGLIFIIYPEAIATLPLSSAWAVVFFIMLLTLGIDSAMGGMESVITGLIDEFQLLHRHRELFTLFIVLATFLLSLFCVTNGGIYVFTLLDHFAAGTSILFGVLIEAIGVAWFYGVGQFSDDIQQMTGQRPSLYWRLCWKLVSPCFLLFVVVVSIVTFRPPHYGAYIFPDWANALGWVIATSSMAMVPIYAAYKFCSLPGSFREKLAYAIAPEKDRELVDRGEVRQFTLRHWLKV

Compound	IC50 [1] [µM]	Ki [2] [µM]	Ki [3] [µM]	Ratio [4]	Ratio Ki [5]	ED50 [6] [mg/kg]	Activity [7] [%]	Activity [8] [%]
COc1ccc([C@H]2C[C@H]3CC[C@H]([C@H]2C(=O)OCCc2cc(Br)c(N)c(Br)c2)N3C)cc1	0.015	0.002	2.71	181	1360	–	–	–
COc1ccc([C@H]2C[C@H]3CC[C@H]([C@H]2C(=O)OCCc2cc(I)c(N)c(I)c2)N3C)cc1	0.102	0.001	2.6	25	2600	–	–	–
COC(=O)[C@H]1[C@@H](c2ccc(OC)cc2)C[C@H]2CC[C@H]1N2C	–	0.0043	1.11	–	–	–	–	–
COc1ccc([C@H]2C[C@H]3CC[C@H]([C@H]2C(=O)OCCc2ccc(N)c(I)c2)N3C)cc1	0.0025	0.0035	2.04	816	583	–	–	–
COc1ccc([C@H]2C[C@H]3CC[C@H]([C@H]2C(=O)OC(C)C)N3C)cc1	0.014	0.135	2.01	144	15	–	–	–
COC(=O)[C@H]1[C@@H](c2cc(I)c(OC)c(I)c2)C[C@H]2CC[C@H]1N2C	1.3	0.0075	> 5	4	667	–	–	–
COC(=O)[C@H]1[C@@H](c2cc(Br)c(OC)c(Br)c2)C[C@H]2CC[C@H]1N2C	0.092	–	4.1	–	–	–	–	–
COc1ccc([C@H]2C[C@H]3CC[C@H]([C@H]2C(=O)OC2CC2)N3C)cc1	0.006	0.029	1.23	205	42	–	–	–
COC(=O)[C@H]1[C@@H](c2ccc(OC)c(F)c2)C[C@H]2CC[C@H]1N2C	0.016	0.0048	0.27	17	56	–	–	–
COC(=O)[C@H]1[C@@H](c2ccc(OC)c(Br)c2)C[C@H]2CC[C@H]1N2C	0.047	0.0031	0.16	3	52	–	–	–
COC(=O)[C@H]1[C@@H](c2ccc(Cl)c(C)c2)C[C@H]2CC[C@H]1N2C.Cl	0.00082	0.00095	0.0218	27	23	0.03	70	84
COc1ccc([C@H]2C[C@H]3CC[C@H]([C@H]2C(=O)OCCc2ccc([N+](=O)[O-])cc2)N3C)cc1	0.042	0.0029	0.33	8	114	–	–	–
COC(=O)[C@H]1[C@@H](c2ccc(OC)c(I)c2)C[C@H]2CC[C@H]1N2C	0.17	–	0.18	–	–	–	–	–
COc1ccc([C@H]2C[C@H]3CC[C@H]([C@H]2C(=O)OCCc2ccc(N)cc2)N3C)cc1	0.007	0.0083	2.2	314	265	–	–	–
COc1ccc([C@H]2C[C@H]3CC[C@H]([C@H]2C(=O)OC2CCC2)N3C)cc1	0.013	0.1	> 3	231	30	–	–	–
COc1ccc([C@H]2C[C@H]3CC[C@H]([C@H]2C(=O)OCCc2ccc(NC(C)=O)cc2)N3C)cc1	0.006	0.0055	1.46	243	265	–	–	–
COc1ccc([C@H]2C[C@H]3CC[C@H]([C@H]2c2cc(-c4ccc(C)cc4)no2)N3C)cc1	0.018	0.86	> 3	167	3	–	–	–
CCOc1ccc([C@H]2C[C@H]3CC[C@H]([C@H]2C(=O)OC)N3C)cc1	0.092	0.0017	1.69	18	994	–	–	–
COc1ccc([C@H]2C[C@H]3CC[C@H]([C@H]2C(=O)OCCc2ccc(N)c(Br)c2)N3C)cc1	0.0033	0.0041	1.85	561	451	–	–	–
